pIC50: −log10 of the molar value.
Legend:
[1] = target: Voltage-gated inwardly rectifying potassium channel KCNH2 (Homo sapiens, UniProt Q12809); assay: Binding affinity to human ERG up to 50 uM after 2 hrs by fluorescence polarization assay
Procedure, shortened: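 Fluorescence polarization tracer displacement kit: hERG membrane plus red tracer with compound or positive control, 2 h at room temperature, read with polarized excitation/emission filters; dofetilide-binding surrogate for hERG.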

[2] = target: Prostaglandin G/H synthase 1 (Homo sapiens, UniProt P23219); assay: Inhibition of human COX-1 preincubated for 15 mins followed by fluorometric substrate/heme addition for 15 mins subsequently incubated with arachidonic acid for 2 mins by fluorescence analysis; type: ADME
Chain of Prostaglandin G/H synthase 1 (P23219 whole entry): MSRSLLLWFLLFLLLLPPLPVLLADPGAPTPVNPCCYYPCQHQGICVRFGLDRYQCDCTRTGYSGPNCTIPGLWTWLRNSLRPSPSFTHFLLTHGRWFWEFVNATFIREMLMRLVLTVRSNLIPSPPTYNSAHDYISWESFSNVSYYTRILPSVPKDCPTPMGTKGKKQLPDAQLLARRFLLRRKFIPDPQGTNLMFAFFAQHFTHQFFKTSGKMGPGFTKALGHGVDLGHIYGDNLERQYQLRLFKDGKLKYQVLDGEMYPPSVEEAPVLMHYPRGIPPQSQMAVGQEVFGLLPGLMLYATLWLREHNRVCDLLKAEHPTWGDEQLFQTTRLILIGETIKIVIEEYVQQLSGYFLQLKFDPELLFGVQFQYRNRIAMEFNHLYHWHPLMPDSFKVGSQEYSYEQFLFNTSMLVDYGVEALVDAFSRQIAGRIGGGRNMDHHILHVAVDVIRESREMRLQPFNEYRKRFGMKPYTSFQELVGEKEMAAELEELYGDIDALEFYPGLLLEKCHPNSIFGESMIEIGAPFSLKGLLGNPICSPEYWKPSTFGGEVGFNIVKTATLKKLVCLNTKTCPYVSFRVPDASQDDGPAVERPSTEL

[3] = target: T1, Prostaglandin G/H synthase 2 (Homo sapiens, UniProt P35354); assay: Inhibition of recombinant human COX-2 preincubated for 15 mins followed by fluorometric substrate/heme addition for 15 mins subsequently incubated with arachidonic acid for 2 mins by fluorescence analysis
T1 sequence (P35354 whole entry): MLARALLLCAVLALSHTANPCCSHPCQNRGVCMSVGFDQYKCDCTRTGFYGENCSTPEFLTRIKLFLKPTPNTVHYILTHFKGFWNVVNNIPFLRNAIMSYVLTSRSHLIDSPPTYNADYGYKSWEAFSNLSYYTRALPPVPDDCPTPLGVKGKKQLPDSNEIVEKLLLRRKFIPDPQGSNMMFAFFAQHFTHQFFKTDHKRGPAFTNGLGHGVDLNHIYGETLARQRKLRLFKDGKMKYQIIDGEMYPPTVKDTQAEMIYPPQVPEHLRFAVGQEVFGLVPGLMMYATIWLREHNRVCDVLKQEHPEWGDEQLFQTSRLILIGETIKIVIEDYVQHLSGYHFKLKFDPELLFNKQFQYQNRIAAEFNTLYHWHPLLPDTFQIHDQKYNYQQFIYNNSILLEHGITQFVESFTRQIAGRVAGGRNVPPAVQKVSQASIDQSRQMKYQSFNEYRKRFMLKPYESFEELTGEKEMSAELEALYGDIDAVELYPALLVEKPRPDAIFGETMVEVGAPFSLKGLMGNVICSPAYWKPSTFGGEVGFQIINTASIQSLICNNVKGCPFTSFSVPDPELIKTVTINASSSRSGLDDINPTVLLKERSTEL

[4] = (§1) Protein binding in human plasma at 10 uM after 5 hrs by rapid equilibrium dialysis; type: ADME, cell-free; details: read-out: PPB (converted)
Procedure, shortened: (§2)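 Rapid equilibrium dialysis against human plasma for 5 h; drug in plasma and buffer chambers quantified by LC/MS; bound % = [1 − (buffer/plasma concentration)] × 100, n = 3.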

[5] = AUC (0 to infinity) in Sprague-Dawley rat at 5 mg/kg, iv by LC-MS/MS analysis; type: ADME, organism-based; design: dose 5 mg/kg, time infinity, route intravenous; details: in vivo
Rattus norvegicus [6] = assay: Antiarthritic activity in adjuvant-induced Lewis rat model of arthritis assessed as reduction in arthritis score administered via oral gavage once daily starting from day 15 to 25 post adjuvant injection measured post last dose; type: functional; details: 360 h
Procedure, shortened: (§3)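 Adjuvant arthritis in male Lewis rats (170–200 g): 1 mg heat-killed M. tuberculosis in 0.2 mL mineral oil into tail base; responders (left hind paw >0.375 mL above day 0 at day 14) randomized, n = 6/group. Oral gavage once daily in 0.5% methylcellulose at 0.1–10 mg/kg, days 15–24. Day 25: plethysmometer paw volume, limb scores 0–4 (total 0–16), movement 0–3; ED50 derived.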

[7] = Cmax in Sprague-Dawley rat at 5 mg/kg, po administered via gastric gavage by LC-MS/MS analysis; type: ADME, organism-based; design: dose 5 mg/kg, route oral; details: in vivo
Rattus norvegicus [8] = assay: Antiinflammatory activity in carrageenan induced Sprague-Dawley rat model of inflammation assessed as reduction in PGE2 levels in air pouch administered via po 1 hr prior to carrageenan challenge measured 3 hrs post challenge by ELISA; type: functional
Procedure, shortened: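 Male SD rats; 20 mL sterile air injected subcutaneously in back. Oral dosing in 0.5% carboxymethyl cellulose at 0.03–10 mg/kg (n = 6), vehicle control; 1 h later 6 mL 1% carrageenan into pouch (one day after pouch formation).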

[9] = Tmax in Sprague-Dawley rat at 5 mg/kg, po administered via gastric gavage by LC-MS/MS analysis; type: ADME, organism-based; details: in vivo
[10] = Tmax in Sprague-Dawley rat at 5 mg/kg, iv by LC-MS/MS analysis; type: ADME, organism-based; details: in vivo
Rattus norvegicus [11] = assay: Antiarthritic activity in adjuvant-induced Lewis rat model of arthritis assessed as reduction in paw edema administered via oral gavage once daily starting from day 15 to 25 post adjuvant injection measured post last dose; type: functional; details: 360 h; procedure, shortened: as §3
Rattus norvegicus [12] = assay: Antiinociceptive activity in carrageenan induced Sprague-Dawley rat model of pain assessed as reversal of paw thermal hyperalgesia administered via po 0.5 hrs prior to carrageenan challenge measured 3 hrs post challenge; type: functional
Procedure, shortened: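 Male SD rats (180–220 g), 0.2 mL 3% λ-carrageenan subcutaneously into right hind paw; oral dosing in 0.5% carboxymethyl cellulose at 1–100 mg/kg (n = 6) 0.5 h before.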

[13] = Oral bioavailability in Sprague-Dawley rat at 5 mg/kg administered via gastric gavage by LC-MS/MS analysis; type: ADME, organism-based; details: in vivo
[14] = Half-life in Sprague-Dawley rat at 5 mg/kg, iv by LC-MS/MS analysis; type: ADME, organism-based; details: in vivo
[15] = Half-life in Sprague-Dawley rat at 5 mg/kg, po administered via gastric gavage by LC-MS/MS analysis; type: ADME, organism-based; details: in vivo
Rattus norvegicus [16] = assay: Antiarthritic activity in adjuvant-induced Lewis rat model of arthritis assessed as inhibition of movement disorder score at 10 mg/kg administered via oral gavage every 5 days starting from day 15 to 25 post adjuvant injection measured post last dose; type: functional
Procedure, shortened: (§4)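 Lewis male rats (170–200 g) given 1 mg heat-killed M. tuberculosis in 0.2 mL mineral oil at tail base; rats with left hind paw volume increase >0.375 mL by day 14 selected. Compound dosed orally at 10 mg/kg every 5 days from day 15 (two doses). Scored day 25: paw volume, arthritis 0–16 (erythema/swelling), movement 0–3.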

Rattus norvegicus [17] = assay: Antiarthritic activity in adjuvant-induced Lewis rat model of arthritis assessed as reduction in movement disorder administered via oral gavage once daily starting from day 15 to 25 post adjuvant injection measured post last dose; type: functional; details: 360 h; procedure, shortened: as §3
Rattus norvegicus [18] = assay: Antiinflammatory activity in carrageenan induced Sprague-Dawley rat model of inflammation assessed as reduction in paw edema administered via po 0.5 hrs prior to carrageenan challenge measured 1 to 4 hrs post challenge by plethysmometer; type: functional
Procedure, shortened: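 Male SD rats dosed orally in 0.5% carboxymethyl cellulose at 1, 3, 10, 30, 100 mg/kg (n = 6), vehicle control, 0.5 h before carrageenan into right hind paw. Paw volume by water-displacement plethysmometer before and after injection; percent inhibition from paw-volume increment versus controls; ED50 fitted.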

Rattus norvegicus [19] = assay: Antiarthritic activity in adjuvant-induced Lewis rat model of arthritis assessed as inhibition of arthritis score at 10 mg/kg administered via oral gavage every 5 days starting from day 15 to 25 post adjuvant injection measured post last dose; type: functional; procedure, shortened: as §4
[20] = Cmax in Sprague-Dawley rat at 5 mg/kg, iv by LC-MS/MS analysis; type: ADME, organism-based; design: dose 5 mg/kg, route intravenous; details: in vivo
Rattus norvegicus [21] = assay: Antiarthritic activity in adjuvant-induced Lewis rat model of arthritis assessed as inhibition of paw edema score at 10 mg/kg administered via oral gavage every 5 days starting from day 15 to 25 post adjuvant injection measured post last dose; type: functional; procedure, shortened: as §4
[22] = AUC (0 to infinity) in Sprague-Dawley rat at 5 mg/kg, po administered via gastric gavage by LC-MS/MS analysis; type: ADME, organism-based; design: dose 5 mg/kg, route oral, time infinity; details: in vivo
Plasma = assay: as §1; type: ADME, cell-free; details: 5 h, 10 µM; procedure, shortened: as §2

Chain of Voltage-gated inwardly rectifying potassium channel KCNH2 (Q12809 whole entry): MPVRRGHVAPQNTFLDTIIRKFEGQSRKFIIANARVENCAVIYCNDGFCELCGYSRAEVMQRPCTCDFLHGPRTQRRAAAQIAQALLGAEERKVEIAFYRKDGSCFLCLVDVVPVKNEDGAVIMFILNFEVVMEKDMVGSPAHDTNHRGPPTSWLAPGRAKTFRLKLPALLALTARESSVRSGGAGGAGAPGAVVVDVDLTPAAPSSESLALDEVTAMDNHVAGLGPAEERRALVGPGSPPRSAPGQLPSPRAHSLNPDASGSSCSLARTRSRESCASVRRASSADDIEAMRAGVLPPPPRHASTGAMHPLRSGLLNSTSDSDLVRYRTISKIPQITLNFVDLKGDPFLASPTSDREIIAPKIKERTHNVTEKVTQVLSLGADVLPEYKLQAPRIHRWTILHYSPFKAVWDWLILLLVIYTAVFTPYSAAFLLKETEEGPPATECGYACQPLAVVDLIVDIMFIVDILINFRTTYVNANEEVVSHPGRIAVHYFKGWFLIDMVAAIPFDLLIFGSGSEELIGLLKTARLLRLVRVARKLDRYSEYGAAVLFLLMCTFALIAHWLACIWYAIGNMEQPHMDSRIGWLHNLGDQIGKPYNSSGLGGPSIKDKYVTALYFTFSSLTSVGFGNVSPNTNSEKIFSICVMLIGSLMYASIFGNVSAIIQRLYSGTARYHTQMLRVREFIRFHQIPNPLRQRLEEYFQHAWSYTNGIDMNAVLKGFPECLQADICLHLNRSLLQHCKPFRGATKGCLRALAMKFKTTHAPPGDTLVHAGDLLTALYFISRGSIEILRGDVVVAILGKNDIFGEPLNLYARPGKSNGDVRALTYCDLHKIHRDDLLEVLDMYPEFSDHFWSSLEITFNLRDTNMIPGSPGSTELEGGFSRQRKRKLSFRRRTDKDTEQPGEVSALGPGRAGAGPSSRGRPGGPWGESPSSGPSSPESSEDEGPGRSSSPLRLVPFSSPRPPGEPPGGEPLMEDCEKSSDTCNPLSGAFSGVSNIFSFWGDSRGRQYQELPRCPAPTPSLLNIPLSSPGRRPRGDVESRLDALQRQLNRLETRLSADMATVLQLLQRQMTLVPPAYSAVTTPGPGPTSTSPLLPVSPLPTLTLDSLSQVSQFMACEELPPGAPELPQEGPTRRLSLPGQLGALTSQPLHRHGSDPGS

O=C(O)C1=Cc2cc(S(F)(F)(F)(F)F)ccc2O[C@@H]1C(F)(F)F
Activity [1]: Not Active | pIC50 [2]: < 4.52 | pIC50 [3]: 8.00 | fraction unbound at 5 h, 10 µM [4]: 0.0004

CCc1cc(S(F)(F)(F)(F)F)cc2c1OC(C(F)(F)F)C(C(=O)O)=C2 (centres undefined)
Activity [1]: Not Active | pIC50 [2]: < 5.00 | pIC50 [3]: 7.22

O=C(O)C1=Cc2cc(S(F)(F)(F)(F)F)ccc2OC1C(F)(F)F (centres undefined)
Activity [1]: Not Active | AUC(0-inf) [5]: 364 µg·h/mL | ED50 (Rattus norvegicus [6]): 0.094 mg/kg | Cmax [7]: 15300 ng/mL | Activity (Rattus norvegicus [8]): Dose-dependent effect | ED50 (Rattus norvegicus [8]): 0.37 mg/kg | Tmax [9]: 7.75 h | pIC50 [2]: < 5.00 | Tmax [10]: 1.98 min | ED50 (Rattus norvegicus [11]): 0.093 mg/kg | Activity (Rattus norvegicus [12]): Dose-dependent effect | ED50 (Rattus norvegicus [12]): 2.8 mg/kg | bioavailability [13]: 100 to 114% | pIC50 [3]: 7.74 | half-life [14]: 17.3 h | half-life [15]: 12.5 h | inhibition in vivo at 10 mg/kg (Rattus norvegicus [16]): 79.2% | ED50 (Rattus norvegicus [17]): 0.12 mg/kg | Activity (Rattus norvegicus [18]): Dose-dependent effect | ED50 (Rattus norvegicus [18]): 4 mg/kg | fraction unbound at 5 h, 10 µM [4]: 0.001 | inhibition in vivo at 10 mg/kg (Rattus norvegicus [19]): 69.6% | Cmax [20]: 31700 ng/mL | inhibition in vivo at 10 mg/kg (Rattus norvegicus [21]): 66.9% | AUC(0-inf) [22]: 414 µg·h/mL

O=C(O)C1=Cc2cc(S(F)(F)(F)(F)F)ccc2O[C@H]1C(F)(F)F
pIC50 [2]: < 5.00 | pIC50 [3]: 6.52

CCCc1cc(S(F)(F)(F)(F)F)cc2c1OC(C(F)(F)F)C(C(=O)O)=C2 (centres undefined)
Activity [1]: Not Active | pIC50 [2]: < 5.00 | pIC50 [3]: 7.34

O=C(O)C1=Cc2cc(S(F)(F)(F)(F)F)cc(Cc3ccccc3)c2OC1C(F)(F)F (centres undefined)
pIC50 [2]: < 5.00 | pIC50 [3]: < 4.00

O=CC1=Cc2cc(S(F)(F)(F)(F)F)ccc2OC1C(F)(F)F (centres undefined)
pIC50 [2]: < 5.00 | pIC50 [3]: < 5.00

O=CC1=Cc2cc(S(F)(F)(F)(F)F)cc(Br)c2OC1C(F)(F)F (centres undefined)
pIC50 [2]: < 5.00 | pIC50 [3]: < 5.00

Cc1cc(S(F)(F)(F)(F)F)cc2c1OC(C(F)(F)F)C(C(=O)O)=C2 (centres undefined)
Activity [1]: Not Active | pIC50 [2]: < 5.00 | pIC50 [3]: 7.59 | fraction unbound at 5 h, 10 µM [4]: 0.0005

Cc1ccc(-c2cc(C(F)(F)F)nn2-c2ccc(S(N)(=O)=O)cc2)cc1 [CELECOXIB]
ED50 (Rattus norvegicus [6]): 0.71 mg/kg | ED50 (Rattus norvegicus [8]): 0.69 mg/kg | ED50 (Rattus norvegicus [11]): 1.6 mg/kg | ED50 (Rattus norvegicus [12]): 5 mg/kg | ED50 (Rattus norvegicus [17]): 9.2 mg/kg | ED50 (Rattus norvegicus [18]): 2.8 mg/kg

O=C(O)C1=Cc2ccc(S(F)(F)(F)(F)F)cc2OC1C(F)(F)F (centres undefined)
pIC50 [2]: < 5.00 | pIC50 [3]: < 5.00 | fraction unbound at 5 h, 10 µM [4]: 0.0006

CCCCc1cc(S(F)(F)(F)(F)F)cc2c1OC(C(F)(F)F)C(C(=O)O)=C2 (centres undefined)
Activity [1]: Not Active | pIC50 [2]: < 5.00 | pIC50 [3]: 6.72 | fraction unbound at 5 h, 10 µM [4]: 0.0008

O=C(O)C1=Cc2cc(S(F)(F)(F)(F)F)cc(Br)c2OC1C(F)(F)F (racemic)
pIC50 [2]: < 5.00 | pIC50 [3]: 7.25

O=C(O)C1=Cc2cc(S(F)(F)(F)(F)F)cc(Br)c2O[C@H]1C(F)(F)F
pIC50 [2]: < 5.00 | pIC50 [3]: 6.47 | fraction unbound at 5 h, 10 µM [4]: 0.0005

CN(C)CCCN1c2ccccc2Sc2ccc(Cl)cc21.Cl [CHLORPROMAZINE HYDROCHLORIDE]
PPB (Plasma): 99.82%

O=C(O)C1=Cc2cc(S(F)(F)(F)(F)F)cc(Br)c2O[C@@H]1C(F)(F)F
pIC50 [2]: < 5.00 | pIC50 [3]: 8.10 | fraction unbound at 5 h, 10 µM [4]: 0.0009
